Here are results for 1 compound from ChEMBL document CHEMBL4834477, “Synthesis and biological evaluation of novel purinyl quinazolinone derivatives as PI3Kδ-specific inhibitors for the treatment of hematologic malignancies” (Bioorg Med Chem, 2021).

In general, AUC(0-t) refers to the area under the concentration-time curve up to a stated or last time point. A high value points to high exposure. What is called Cmax is the peak of the concentration-time curve. What is called Tmax is the time from dosing to the highest level. The term half-life denotes the time needed for the level to fall by half in the phase considered. The IC50 is the point on the concentration scale where inhibition reaches its midpoint.

Calls of active or inactive are those of the source.

For one data set, the system named is SU-DHL-5. The experiment in a line: Antiproliferative activity against human SU-DHL-5 cells assessed as cell viability at 10 uM by CellTiter-Glo luminescent cell viability assay (reference value: 100%). It counts as functional. The settings on record: read-out: Activity. (In ATP-based viability assays light output follows the ATP content of the culture.)
For data set [1], the system named is MOLT-4. The experiment in a line: Antiproliferative activity against human MOLT-4 cells assessed as cell viability at 20 uM by CellTiter-Glo luminescent cell viability assay (reference value: 100%). The data set is classed as functional. The settings on record: read-out: Activity.
The target in data set [2] is T1, Phosphatidylinositol 4,5-bisphosphate 3-kinase catalytic subunit delta isoform (Homo sapiens) (UniProt O00329).
T1 sequence (whole entry): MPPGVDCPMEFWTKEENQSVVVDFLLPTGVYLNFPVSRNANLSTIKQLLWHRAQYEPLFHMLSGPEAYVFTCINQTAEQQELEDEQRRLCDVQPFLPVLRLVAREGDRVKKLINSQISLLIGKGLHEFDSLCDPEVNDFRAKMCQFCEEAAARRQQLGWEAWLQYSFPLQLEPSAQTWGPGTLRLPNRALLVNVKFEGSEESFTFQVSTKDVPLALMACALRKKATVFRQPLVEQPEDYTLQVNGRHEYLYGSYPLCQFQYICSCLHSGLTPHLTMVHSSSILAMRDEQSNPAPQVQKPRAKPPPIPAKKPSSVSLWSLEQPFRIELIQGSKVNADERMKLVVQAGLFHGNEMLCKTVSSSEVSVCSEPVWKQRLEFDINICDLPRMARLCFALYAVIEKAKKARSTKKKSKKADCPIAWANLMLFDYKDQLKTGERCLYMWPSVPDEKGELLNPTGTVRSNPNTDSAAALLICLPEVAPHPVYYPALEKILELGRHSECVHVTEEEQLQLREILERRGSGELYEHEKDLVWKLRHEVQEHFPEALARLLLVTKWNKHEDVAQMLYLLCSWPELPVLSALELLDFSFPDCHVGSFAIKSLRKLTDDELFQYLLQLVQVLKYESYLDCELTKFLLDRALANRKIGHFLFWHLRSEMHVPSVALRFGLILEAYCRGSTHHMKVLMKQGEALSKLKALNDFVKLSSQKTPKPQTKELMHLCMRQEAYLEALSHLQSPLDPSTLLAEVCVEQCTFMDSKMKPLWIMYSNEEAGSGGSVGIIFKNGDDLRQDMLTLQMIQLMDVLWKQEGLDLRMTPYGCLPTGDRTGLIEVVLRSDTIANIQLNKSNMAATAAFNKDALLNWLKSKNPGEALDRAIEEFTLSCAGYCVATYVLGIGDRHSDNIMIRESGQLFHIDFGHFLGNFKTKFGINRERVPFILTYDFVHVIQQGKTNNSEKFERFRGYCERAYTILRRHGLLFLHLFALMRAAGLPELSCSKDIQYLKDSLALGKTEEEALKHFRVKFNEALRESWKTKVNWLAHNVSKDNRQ
The experiment in a line: Inhibition of PI3Kdelta in human SU-DHL-5 cells assessed as inhibition of AKT phosphorylation at Ser473 residue at 1 to 5 uM measured after 3 hrs by western blot assay. It counts as cell-based. The settings on record: dose 1-5 µM. Put shortly:
(§1)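 Treatment lasted 3 h: SUDHL-5 at 1 μM, MOLT-4 at 5 μM. Cells washed twice in cold PBS and lysed. Proteins resolved on 10–12% SDS-PAGE and blotted to PVDF. Probed for p-AKT S473, p-AKT T308, p-S6 and p-4E-BP1, with β-actin as loading control.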
(In general: A western blot detects proteins with antibodies after separation by electrophoresis.)

Data set [3] concerns the target T1, Phosphatidylinositol 4,5-bisphosphate 3-kinase catalytic subunit delta isoform (Homo sapiens). The experiment in a line: Inhibition of PI3Kdelta in human MOLT-4 cells assessed as inhibition of AKT phosphorylation at Ser473 residue at 1 to 5 uM measured after 3 hrs by western blot assay. The data set is classed as cell-based. The settings on record: dose 1-5 µM. Put shortly: as §1

Data set [4] deals with SU-DHL10. Description: Induction of apoptosis in human SU-DHL-10 cells assessed as viable cells at 20 uM measured after 24 hrs by AnnexinV-FITC/PI staining based flowcytometry method (reference value: 90%). The settings on record: read-out: Activity. The data set is classed as functional. Put shortly:
(§2)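 Cells exposed to 20 μM compound for 24 h, washed with cold PBS, and stained with Annexin V-FITC and propidium iodide for 15 min at room temperature. Viable, early apoptotic, late apoptotic and necrotic populations quantified by flow cytometry.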

Data set [5] deals with SU-DHL10. The experiment in a line: Induction of apoptosis in human SU-DHL-10 cells assessed as early apoptotic cells at 20 uM measured after 24 hrs by AnnexinV-FITC/PI staining based flowcytometry method (reference value: 6.32%). It counts as functional. Put shortly:
as §2

Data set [6] relates to SU-DHL10. The experiment in a line: Induction of apoptosis in human SU-DHL-10 cells assessed as late apoptotic cells at 20 uM measured after 24 hrs by AnnexinV-FITC/PI staining based flowcytometry method (reference value: 3.48%). The data set is classed as functional. Put shortly: as §2
Data set [7] relates to SU-DHL10. The experiment in a line: Induction of apoptosis in human SU-DHL-10 cells assessed as necrotic cells at 20 uM measured after 24 hrs by AnnexinV-FITC/PI staining based flowcytometry method (reference value: 0.2%). The data set is classed as functional. Put shortly:
as §2

The test system of data set [8] is MOLT-4. The experiment in a line: Induction of apoptosis in human MOLT-4 cells assessed as viable cells at 20 uM measured after 24 hrs by AnnexinV-FITC/PI staining based flowcytometry method (reference value: 95.3%). The data set is classed as functional. The settings on record: read-out: Activity. In short, it runs like this:
as §2

For data set [9], the system named is MOLT-4. Description: Induction of apoptosis in human MOLT-4 cells assessed as early apoptotic cells at 20 uM measured after 24 hrs by AnnexinV-FITC/PI staining based flowcytometry method (reference value: 2.04%). It counts as functional. Put shortly:
as §2

Data set [10] relates to MOLT-4. The experiment in a line: Induction of apoptosis in human MOLT-4 cells assessed as late apoptotic cells at 20 uM measured after 24 hrs by AnnexinV-FITC/PI staining based flowcytometry method (reference value: 2.17%). The data set is classed as functional. Put shortly: as §2
Data set [11] relates to MOLT-4. The experiment in a line: Induction of apoptosis in human MOLT-4 cells assessed as necrotic cells at 20 uM measured after 24 hrs by AnnexinV-FITC/PI staining based flowcytometry method (reference value: 0.51%). It counts as functional. In short, it runs like this:
as §2

In data set [12] the test system is MOLT-4. Description: Antitumour activity against human MOLT-4 cells xenografted in Balb/c nude mouse assessed as inhibition of tumour growth at 10 mg/kg, po administered via gavage qd for 57 days. It counts as functional. The settings on record: dose 10.0 mg/kg/day, time 57.0 day. In short, it runs like this:
(§3)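 MOLT-4 cells (2×10^6 in 0.1 mL D-PBS) implanted subcutaneously on the back of BALB/c-nude mice. Once tumours grew, mice were dosed daily by oral gavage at 10 mg/kg for 57 consecutive days. Tumours measured by caliper, with volume = ½ × […]. Body weight was tracked over the same period.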
In general terms: Xenograft models place foreign cells or tissue in a host animal.

Data set [13] is described as follows: Toxicity in Balb/c nude mouse xenografted with human MOLT-4 cells assessed as changes in body weight at 10 mg/kg, po administered via gavage qd for 57 days. It counts as organism-based. The settings on record: in vivo, 1368 h, dose 10 mg/kg/day, time 57 day. Put shortly:
as §3

The nature of data set [14]: AUC (last) in Sprague-Dawley rat at 3 mg/kg, po measured for 24 hrs by LC-MS/MS analysis. It counts as ADME, organism-based. Also on record: route oral, time 24 hrs, dose 3 mg/kg. The settings on record: in vivo. In short, it runs like this: (§4)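 Sprague-Dawley rats dosed orally at 1 or 3 mg/kg, three animals per group. Blood sampled at 0.25, 0.5, 1, 2, 4, 8 and 24 h post-dose. Plasma separated by centrifugation, extracted and quantified by LC-MS/MS. PK parameters (Cmax, AUClast, Tmax, t1/2) derived by non-compartmental software.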

The nature of data set [15]: Cmax in Sprague-Dawley rat at 3 mg/kg, po measured for 24 hrs by LC-MS/MS analysis. It counts as ADME, organism-based. Also on record: route oral, time 24 hrs, dose 3 mg/kg. The settings on record: in vivo. Put shortly: as §4
A short description of data set [16]: Tmax in Sprague-Dawley rat at 3 mg/kg, po measured for 24 hrs by LC-MS/MS analysis. It counts as ADME, organism-based. The settings on record: in vivo. Put shortly: as §4
Data set [17] is described as follows: Half life in Sprague-Dawley rat at 3 mg/kg, po measured for 24 hrs by LC-MS/MS analysis. The settings on record: in vivo. It counts as ADME, organism-based. Put shortly:
as §4

Data set [18] in a line: Cytotoxicity against human MRC5 cells assessed as inhibition of cell viability at 20 uM measured after 48 hrs by MTT assay. The data set is classed as cell-based. The settings on record: read-out: INH. In short, it runs like this: (§5)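 MTT assay in MRC-5 cells seeded at 2×10^6 cells/mL. Compound given in 1% FBS EMEM for 48 h at 37 °C in CO2. MTT solution then added for 3 h at 37 °C. Medium removed and formazan dissolved in DMSO.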

Another data set has as its system MRC5. Description: Cytotoxicity against human MRC5 cells assessed as inhibition of cell viability measured after 48 hrs by MTT assay. It counts as cell-based. The settings on record: MRC5, 48 h. Put shortly:
as §5

In data set [19] the target is T1, Phosphatidylinositol 4,5-bisphosphate 3-kinase catalytic subunit delta isoform (Homo sapiens). Description: Inhibition of PI3Kdelta in human SU-DHL-5 cells assessed as inhibition of AKT phosphorylation at Thr308 residue at 1 to 5 uM measured after 3 hrs by western blot assay. It counts as cell-based. The settings on record: dose 1-5 µM. Put shortly: as §1
The target is the same in data set [20]. Description: Inhibition of PI3Kdelta in human MOLT-4 cells assessed as inhibition of AKT phosphorylation at Thr308 residue at 1 to 5 uM measured after 3 hrs by western blot assay. The settings on record: dose 1-5 µM. The data set is classed as cell-based. Put shortly:
as §1

For `CC[C@H](Nc1ncnc2[nH]cnc12)c1nc2cccc(F)c2c(=O)n1-c1ccccc1` [IDELALISIB], the viability at 10 µM in the data set on SU-DHL-5 worked out at 41.3%. Further, the figures for the viability at 20 µM in the data set with MOLT-4 [1], in the data set on SU-DHL10 [4] and with MOLT-4 [8] were 74.6%, 12.2% and 56.5%, respectively. Moreover, the inhibition result (in data set [2]; in data set [3]; with MOLT-4 [12]; in [19]; in data set [20]) was “Active” in each case. For the same compound, the Activity with SU-DHL10 [5] came out at 55.7%; in the data set on SU-DHL10 [6], 30.4%; with SU-DHL10 [7] it was 1.7%; in the data set on MOLT-4 [9], 19.2%; with MOLT-4 [10], 22%; in the data set on MOLT-4 [11], 2.34%. Also, the Activity result in data set [13] was “Non-Toxic”. In data set [14], this compound came in with an area under the curve AUC(0-t) at 24 h of 202 ng·h/mL. In addition, the Cmax in [15] came out at 53 ng/mL. In addition, the Tmax in data set [16] is 0.5 h. In data set [17], the half-life is 2.7 h. The cytotoxicity at 48 h, 20 µM in data set [18] is 18.4%. Moreover, the IC50 with MRC5 is over 100 µM.
